For orientation: inhibition means the share of the control response that was lost under treatment.

Calls of active or inactive are those of the source. The calls are words filed in the database; no cut-off is given here.

Experiment [1] can be described thus: Inhibition of phosphodiesterase (peak-1) isolated from pig coronary artery assessed as inhibition of cGMP hydrolysis using 1 uM cGMP substrate in presence of 3% Me2SO. The following applies: Sus scrofa; read-out: I50. Summed up:
(§1)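 Enzyme is a separated phosphodiesterase form from pig coronary arteries, assayed with 1 μM substrate at 30° for 30 min. Enzyme dilution gave 10–20% hydrolysis without inhibitor. Compounds were added from 30% Me2SO, giving a final 3% Me2SO in all tubes. Peak I received an optimal amount of activator (15 μg protein). I50 was read from concentration–percent inhibition curves spanning 10^-7 to 10^-4 M (10^-3 M if soluble). MIX reference was run each experiment. Results are mean ± SEM of duplicate determinations across enzyme preparations.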

A short description of experiment [2]: Inhibition of phosphodiesterase (peak-1) isolated from pig coronary artery assessed as inhibition of cAMP hydrolysis using 1 uM cAMP substrate in presence of 3% Me2SO. The following applies: Sus scrofa; read-out: I50. Put shortly: as §1
A short description of experiment [3]: Inhibition of phosphodiesterase (peak-2) isolated from pig coronary artery assessed as inhibition of cAMP hydrolysis using 1 uM cAMP substrate in presence of 3% Me2SO. The following applies: Sus scrofa; read-out: I50. Summed up:
as §1

The species entered for experiment [4] is Sus scrofa. Briefly: Inhibition of phosphodiesterase (peak-1) isolated from pig coronary artery assessed as inhibition of cGMP hydrolysis at 10^-7 to 10^-4 M using 1 uM cGMP substrate in presence of 3% EtOH.
For experiment [5], the species on record is Sus scrofa. Briefly: Inhibition of phosphodiesterase (peak-1) isolated from pig coronary artery assessed as inhibition of cAMP hydrolysis at 10^-7 to 10^-4 M using 1 uM cAMP substrate in presence of 3% EtOH.
The species entered for experiment [6] is Sus scrofa. The experiment is described as follows: Inhibition of phosphodiesterase (peak-2) isolated from pig coronary artery assessed as inhibition of cAMP hydrolysis at 10^-7 to 10^-4 M using 1 uM cAMP substrate in presence of 3% EtOH.
For experiment [7], the species on record is Sus scrofa. The experiment is described as follows: Inhibition of phosphodiesterase (peak-1) isolated from pig coronary artery assessed as inhibition of cGMP hydrolysis at 10^-4 M using 1 uM cGMP substrate in presence of 3% Me2SO. Put shortly: (§2)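 Percent inhibition was measured at a single 10^-4 M concentration against a separated pig coronary artery phosphodiesterase form. Conditions: 1 μM substrate, 30°, 30 min, enzyme dilution giving 10–20% uninhibited hydrolysis, final 3% Me2SO in all tubes including blank. Peak I was assayed with an optimal amount of activator (15 μg protein). Results are duplicate determinations, mean ± SEM over separate enzyme preparations.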

The species named for experiment [8] is Sus scrofa. Briefly: Inhibition of phosphodiesterase (peak-1) isolated from pig coronary artery assessed as inhibition of cAMP hydrolysis at 10^-4 M using 1 uM cAMP substrate in presence of 3% Me2SO. Put shortly:
as §2

Experiment [9] is filed under the species Sus scrofa. Briefly: Inhibition of phosphodiesterase (peak-2) isolated from pig coronary artery assessed as inhibition of cAMP hydrolysis at 10^-4 M using 1 uM cAMP substrate in presence of 3% Me2SO. Put shortly: as §2

`CC(C)Cn1c(=O)n(C)c(=O)c2nc[nH]c21` [ISOBUTYLMETHYLXANTHINE]: the IC50 in experiment [1] amounted to 6.3 µM; in experiment [2], 3.9 µM; in experiment [3], 15 µM. Also, the inhibition entry in the experiment filed under Sus scrofa [4], in the experiment listed under Sus scrofa [5] and in the experiment filed under Sus scrofa [6] was “Active” each time.

For `CC(C)Cn1c(=O)n(C)c(=O)c2c1ncn2Cc1cccc(Cl)c1`, the IC50 in [1] worked out at 2.1 µM; in experiment [2] it was 1.3 µM; in experiment [3], 48 µM.

With `CC(C)Cn1cc(NCc2ccccc2)c(=O)n(C)c1=O`, the inhibition in the experiment listed under Sus scrofa [7] worked out at 10%; in the experiment listed under Sus scrofa [8], 17%; in the experiment filed under Sus scrofa [9], 6%.

With `CC(C)Cn1c(=O)n(C)c(=O)c2c1ncn2Cc1ccccc1[N+](=O)[O-]`, the IC50 in experiment [1] stood at 60 µM; in experiment [2], 41 µM; in experiment [3] it was 142 µM.

`CC(C)Cn1c(=O)n(C)c(=O)c2c1ncn2Cc1ccc(Cl)cc1`: the IC50 turned out to be 2.1 µM in [1], 2.3 µM in [2] and 43 µM in [3].

`CC(C)Cn1c(=O)n(C)c(=O)c2c1ncn2CCc1ccccc1`: in the experiment listed under Sus scrofa [9], the inhibition was found to be 41%. The IC50 in [1] was 28 µM; in experiment [2] it was 17 µM; in experiment [3], greater than 100 µM.

As for `CC(C)Cn1c(=O)n(C)c(=S)c2c1ncn2Cc1ccccc1`, the results for the IC50 in [1], in experiment [2] and in experiment [3] were 3.3 µM, 2.7 µM and 28 µM, respectively.

`CC(C)Cn1c(=O)n(C)c(=O)c2c1ncn2C`: the results for the IC50 in experiment [1], in experiment [2] and in experiment [3] were 65 µM, 55 µM and 126 µM, respectively.

In the case of `CC(C)Cn1c(=O)n(C)c(=O)c2c1ncn2CC1CC1`, the IC50 was determined as 6.1 µM in [1], 3.7 µM in experiment [2] and 20 µM in experiment [3].

Take `CC(C)Cn1c(=O)n(C)c(=O)c2c1ncn2Cc1ccncc1`: the inhibition in the experiment filed under Sus scrofa [9] was determined as 30%. Besides, the IC50 was 146 µM in experiment [1], 105 µM in experiment [2] and greater than 300 µM in experiment [3].

`C#CCn1cnc2c1c(=O)n(C)c(=O)n2CC(C)C`: the IC50 was determined as 36 µM in experiment [1], 28 µM in [2] and 65 µM in experiment [3].

Take `COc1ccccc1Cn1cnc2c1c(=O)n(C)c(=O)n2CC(C)C`: the IC50 in experiment [1] came out at 26 µM; in experiment [2], 19 µM; in [3] it was 75 µM.

Consider `CC(C)Cn1c(N)c(NCc2ccccc2)c(=O)n(C)c1=O`, for which the inhibition worked out at 30% in the experiment filed under Sus scrofa [7], 37% in the experiment listed under Sus scrofa [8] and 9% in the experiment listed under Sus scrofa [9].

With `Cn1c(N)c(NCc2ccccc2)c(=O)n(C)c1=O`, the figures for the inhibition in the experiment listed under Sus scrofa [7], in the experiment filed under Sus scrofa [8] and in the experiment filed under Sus scrofa [9] were 17%, 26% and 15%, respectively.

With `CC(C)CCn1cnc2c1c(=O)n(C)c(=O)n2CC(C)C`, the inhibition in the experiment listed under Sus scrofa [9] was 36%. Further, the IC50 is 16 µM in [1], 19 µM in [2] and greater than 100 µM in experiment [3].

With `CC(C)Cn1c(=O)n(C)c(=S)c2[nH]cnc21`, the IC50 came out at 7.1 µM in experiment [1], 5.5 µM in [2] and 6.8 µM in experiment [3].

Turning to `CC(C)Cn1c(=O)n(C)c(=O)c2c1ncn2Cc1ccc([N+](=O)[O-])cc1`, the inhibition in the experiment filed under Sus scrofa [9] was 44%. Besides, the values for the IC50 in experiment [1], in experiment [2] and in experiment [3] were 34 µM, 27 µM and greater than 100 µM, respectively.

`COc1cc(Cn2cnc3c2c(=O)n(C)c(=O)n3CC(C)C)cc(OC)c1OC`: the inhibition in the experiment filed under Sus scrofa [9] is 31%. Besides, the values for the IC50 in experiment [1], in [2] and in experiment [3] were 46 µM, 35 µM and greater than 100 µM, respectively.

In the case of `CC(C)Cn1c(=O)n(C)c(=O)c2c1ncn2Cc1ccccc1`, the IC50 in [1] was 4.4 µM; in experiment [2], 3.6 µM; in [3] it was 108 µM. The inhibition result in the experiment listed under Sus scrofa [4], in the experiment filed under Sus scrofa [5] and in the experiment filed under Sus scrofa [6] was “Active” in each case.

These data come from ChEMBL document CHEMBL3271934, “Inhibition of separated forms of phosphodiesterases from pig coronary arteries by uracils and by 7-substituted derivatives of 1-methyl-3-isobutylxanthine” (J Med Chem, 1976).
